Measured values pooled from the literature.
Each line is one published result; the experiments were not run side by side.
CDK16: Cyclin-dependent kinase 16 (CDK16, Homo sapiens, UniProt Q00536)
CDK16 with cyclin Y: Cyclin-dependent kinase 16, with cyclin Y (CDK16, Homo sapiens, UniProt Q00536)

| Compound | target | assay | setting | measurement | value |
| --- | --- | --- | --- | --- | --- |
| CCS(=O)(=O)c1cc2cc(C[C@](O)(CC(C)(C)c3ccc(F)cc3C(N)=O)C(F)(F)F)[nH]c2cn1 | CDK16 | cell-free assay, competition with immobilised ligand | 1 µM | remaining binding | 100% |
| Nc1ncnc2occ(-c3ccc(NC(=O)Nc4cc(C(F)(F)F)ccc4F)cc3)c12 | CDK16 | cell-free assay, inhibitor | 20 µM | remaining signal | 0.15% |
| CCCOc1ccc([C@H]2[C@H](C(=O)O)[C@@H](c3ccc4c(c3)OCO4)CN2CC(=O)Nc2c(CC)cccc2CC)cc1 | CDK16 | cell-free assay, competition with immobilised ligand | 1 µM | remaining binding | 77% |
| CC(C)(C)c1nc2c(s1)c1nc(N)ncc1c1ccc(NS(=O)(=O)c3c(F)cccc3F)c(F)c12 | CDK16 with cyclin Y | enzyme activity, inhibitor, radiometric | 1 µM | remaining activity | 87% |
| Cn1c2c(c3ccccc31)C(C#N)C(C)(C)NC2=O (stereo not drawn) | CDK16 | thermal stability, DSF | 10 µM | ΔTm | 0.2 °C |
| Cc1ccc(C(=O)NCc2ccsc2)cc1C#Cc1cn(C(C)C)c2ncnc(N)c12 | CDK16 with cyclin Y | enzyme activity, inhibitor | 1 µM | activity vs control | 101% |
| O=C(CSc1nc2nccnc2c(=O)n1CCc1ccccc1)Nc1nccs1 | CDK16 with cyclin Y | enzyme activity, inhibitor | 10 µM | inhibition | -7% |
| Cn1c2c(c3ccc(Cl)c(Cl)c31)C(C#N)C1(CCN(C(=O)OC(C)(C)C)CC1)NC2=O (racemic) | CDK16 | thermal stability, DSF | 10 µM | ΔTm | 0 °C |
| c1ccc(CNc2nc(N3CCOc4ccccc43)nc3c2CCCC3)cc1 | CDK16 | target engagement in cells, inhibitor, chemoproteomics | 20 mM | inhibition | 2.9% |
| Cc1ccc(C(=O)Nc2ccc(CN3CCN(C)CC3)c(C(F)(F)F)c2)cc1C#Cc1cnc2cccnn12 | CDK16 | enzyme activity, inhibitor | 23.5 nM | remaining activity | 77% |
| Cn1c2c(c3ccc(Cl)c(Cl)c31)C(C#N)C(C)(C)NC2=O (stereo not drawn) | CDK16 | thermal stability, DSF | 10 µM | ΔTm | 0.7 °C |
| CNC(=O)Nc1ccc2c(c1)CC[C@@]21OC(=O)N(CC(=O)N(Cc2ccc(F)cc2)[C@@H](C)C(F)(F)F)C1=O | CDK16 | cell-free assay, competition with immobilised ligand | 1 µM | remaining binding | 75% |
